Experiment [1] concerns the target Glutamate receptor ionotropic, AMPA (Rattus norvegicus, UniProt P19490+P19491+P19492+P19493). Put plainly: Displacement of [3H]AMPA from AMPA receptor in Sprague-Dawley rat brain cortical synaptic membranes after 1 hr by liquid scintillation counting. The method in brief: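 Radioligand displacement in rat cortical membranes: [3H]AMPA labelled AMPA receptors and [3H]KA labelled kainate receptors. Results are reported as IC50 for displacement of the radioligand.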
In general terms: In a radioligand displacement assay an active substance lowers the binding of a labelled ligand.

Experiment [2] addresses Glutamate NMDA receptor. Put plainly: Displacement of [3H]CGP39653 from NMDA receptor in Sprague-Dawley rat brain cortical synaptic membranes after 1 hr by liquid scintillation counting v. The procedure, abridged: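 Competition binding on rat cortical membranes, with [3H]CGP39653 labelling NMDA receptor sites. Ki values were derived and expressed as mean pKi ± SEM from three independent experiments. Hill coefficients were also determined.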

For experiment [3], the target named is Glutamate receptor ionotropic, AMPA (Rattus norvegicus) (UniProt P19491+P19492+P19493+P19490). Put plainly: Displacement of [3H]AMPA from AMPA receptor in Sprague-Dawley rat brain cortical synaptic membranes at 100 uM after 1 hr by liquid scintillation counting. The method in brief: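 In rat cortical membrane binding, test compounds were applied at a single concentration of 100 µM. Percent displacement of bound [3H]AMPA (AMPA sites) or [3H]KA (kainate sites) was recorded.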

The target in experiment [4] is kainate receptor (Rattus norvegicus). Put plainly: Displacement of [3H]KAIN from kainate receptor in Sprague-Dawley rat brain cortical synaptic membranes after 1 hr by liquid scintillation counting.
Experiment [5] deals with kainate receptor (Rattus norvegicus). Put plainly: Displacement of [3H]KAIN from kainate receptor in Sprague-Dawley rat brain cortical synaptic membranes at 100 uM after 1 hr by liquid scintillation counting.
Experiment [6] addresses Glutamate NMDA receptor. Put plainly: Displacement of [3H]CPP from NMDA receptor in Sprague-Dawley rat brain cortical synaptic membranes after 1 hr by liquid scintillation counting v.

Each structure is given as a SMILES string. pIC50, pKi: −log10 of the molar value. Where only a bound is given, the exact number is not on record here.

Regarding `N[C@H](CCCc1cscc1C(=O)O)C(=O)O`, the pIC50 in experiment [1] and in experiment [4] was < 4.00 throughout. On Glutamate NMDA receptor [2], this compound gave a pKi of 4.85. In addition, the inhibition in experiment [3] and in experiment [5] was 5% throughout.

As to `N[C@H](CCCc1ccccc1C(=O)O)C(=O)O`, the pIC50 in experiment [1] and in experiment [4] was < 4.00 each time. This compound gave a pKi at Glutamate NMDA receptor [2] of 4.49. Moreover, the inhibition in experiment [3] and in experiment [5] was 5% in each case.

In turn, `N[C@H](CCCC(=O)O)C(=O)O` gave a pKi on Glutamate NMDA receptor [6] of 4.89.

Regarding `N[C@H](C/C=C/c1cscc1C(=O)O)C(=O)O`, the pIC50 in experiment [1] and in experiment [4] was < 4.00 throughout. The pKi on Glutamate NMDA receptor [2] is 4.28. The inhibition in experiment [3] and in experiment [5] was 5% in each case.

In the case of `N[C@H](C/C=C/c1ccccc1C(=O)O)C(=O)O`, the pIC50 in experiment [1] and in experiment [4] was < 4.00 each time. Further, the negative logarithm of the Ki (pKi) on Glutamate NMDA receptor [2] is < 4.00. In addition, the inhibition in experiment [3] and in experiment [5] was 5% throughout.

By pIC50 is commonly meant the negative decadic logarithm of the IC50, by convention in mol/L. Lower therefore signals a high IC50. By pKi is commonly meant −log10 of the Ki, conventionally taken in molar units. Low readings indicate a large Ki, high ones a small Ki. The inhibition is the drop in the measured response relative to a control, in per cent. Read a high inhibition as a strong effect.

(Values after ChEMBL document CHEMBL3232978, “Efficient synthesis of novel glutamate homologues and investigation of their affinity and selectivity profile at ionotropic glutamate receptors” (Bioorg Med Chem Lett, 2014).)
